Reference: ChEMBL document CHEMBL3739276, “Discovery of A-971432, An Orally Bioavailable Selective Sphingosine-1-Phosphate Receptor 5 (S1P5) Agonist for the Potential Treatment of Neurodegenerative Disorders” (J Med Chem, 2015)
Calls of active or inactive are those of the source. No cut-off for these calls is given here.

How the values were obtained:
Rattus norvegicus [1] = assay: Lymphopenia activity in Sprague-Dawley rat assessed as change in lymphocyte counts at 100 mg/kg, po measured 5 hrs post dose; format: ADME, organism-based; conditions: in vivo
Salmonella typhimurium = assay: Genotoxicity in Salmonella typhimurium by Ames assay; format: toxicity, organism-based; conditions: salmonella enterica subsp. enterica serovar typhimurium
[2] = molecular target: Sphingosine 1-phosphate receptor 2 (Homo sapiens) (UniProt O95136); assay: Agonist activity at S1P2 receptor (unknown origin) expressed in CHO cell membranes up to 10 uM after 30 mins by GTPgammaS binding assay; format: functional
[3] = Plasma concentration in C57BL6J mouse at 0.1 mg/kg, po qd administered for 21 days during spontaneous alteration T-maze assay; format: ADME, organism-based
How it was run: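 Male C57BL/6J mice aged 12 months (n = 20), with 2-month-old mice (n = 11) as young controls. Randomized and blinded. Single daily oral doses (10 mL/kg) for 21 days. On day 21, dosed 225 min before a spontaneous-alternation trial in a gray Plexiglas T-maze. Exposure measured in plasma and brain. One-way ANOVA.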

[4] = Volume of distribution at steady state in Sprague-Dawley rat plasma at 1 mg/kg, iv; format: ADME, organism-based; conditions: read-out: Vdss
[5] = Cmax in BALB/C mouse plasma at 2 mg/kg, po; format: ADME, organism-based; parameters: dose 2 mg/kg, route oral
[6] = Clearance in BALB/C mouse plasma at 2 mg/kg, iv; format: ADME, organism-based
[7] = Half life in beagle dog plasma at 1 mg/kg, po; format: ADME, organism-based, Canis lupus familiaris
Rattus norvegicus [8] = assay: Toxicity in female Sprague-Dawley rat assessed as increase in liver weight at 100 mg/kg, po qd measured on day 14; format: organism-based; conditions: in vivo
[9] = Cmax in BALB/C mouse brain at 2 mg/kg, po; format: ADME, organism-based; parameters: dose 2 mg/kg, route oral
Mus musculus = assay: Decrease in pulmonary antigen challenge-induced MCP1 level in CD1 mouse at 0.3 to 30 mg/kg, po qd; format: functional, organism-based
How it was run: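 Part of a 41-assay multiplexed in vivo screening panel run at Melior Discovery. CD1 mice received 0.3, 3 and 30 mg/kg orally once daily; endpoints were compared with vehicle-treated mice.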

[10] = AUC in Sprague-Dawley rat at 10 mg/kg, po qd measured on day 2 and day 14; format: ADME, organism-based; conditions: in vivo
How it was run: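 Sprague-Dawley rats of both sexes dosed orally once daily for 14 days in a tolerability study; exposure AUC measured on day 2 and day 14.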

Rattus norvegicus [11] = assay: Toxicity in Sprague-Dawley rat assessed as survival at 10 to 100 mg/kg, po qd measured on day 14; format: organism-based; conditions: in vivo
[12] = Plasma concentration in Sprague-Dawley rat at 30 mg/kg, iv administered for 30 mins; format: ADME, organism-based
[13] = Cmax in CD1 mouse at 10 mg/kg, po; format: ADME, organism-based; parameters: dose 10 mg/kg, route oral; conditions: in vivo
[14] = AUC in Sprague-Dawley rat plasma at 1 mg/kg, iv; format: ADME, organism-based
Brain = assay: Cmax in BALB/C mouse brain at 2 mg/kg, iv; format: ADME, organism-based; parameters: dose 2 mg/kg, route intravenous; conditions: in vivo
[15] = molecular target: Sphingosine 1-phosphate receptor 2 (Homo sapiens) (UniProt O95136); assay: Displacement of [33P]S1P from S1P2 receptor (unknown origin) expressed in HEK cell membranes after 90 mins by scintillation counting based RLB method; conditions: HEK293
How it was run: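 S1P2 in transiently transfected HEK cell membranes, 5-10 µg per well, in HEPES pH 7.4 buffer with NaCl, MgCl2 and 0.1% fatty-acid-free BSA. [33P]S1P at 50 pM; non-specific binding defined with 1 µM unlabelled S1P. Incubated 90 min at 4°C, then filtered and scintillation counted. IC50 from non-linear curve fit of percent inhibition.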

[16] = Oral bioavailability in BALB/C mouse plasma at 2 mg/kg; format: ADME, organism-based
[17] = molecular target: Sphingosine 1-phosphate receptor 1 (Homo sapiens, UniProt P21453); assay: Agonist activity at S1P1 receptor (unknown origin) expressed in CHO cell membranes up to 10 uM after 30 mins by GTPgammaS binding assay; format: functional
[18] = AUC in cynomolgus monkey plasma at 1 mg/kg, po; format: ADME, organism-based, Macaca fascicularis
[19] = Cmax in Sprague-Dawley rat plasma at 1 mg/kg, po; format: ADME, organism-based; parameters: dose 1 mg/kg, route oral
[20] = Clearance in Sprague-Dawley rat plasma at 1 mg/kg, iv; format: ADME, organism-based
[21] = Volume of distribution at steady state in beagle dog plasma at 1 mg/kg, iv; format: ADME, organism-based, Canis lupus familiaris; conditions: read-out: Vdss
[22] = Tmax in Sprague-Dawley rat plasma at 1 mg/kg, po; format: ADME, organism-based

Sphingosine 1-phosphate receptor 2 (Homo sapiens), sequence (O95136 whole entry): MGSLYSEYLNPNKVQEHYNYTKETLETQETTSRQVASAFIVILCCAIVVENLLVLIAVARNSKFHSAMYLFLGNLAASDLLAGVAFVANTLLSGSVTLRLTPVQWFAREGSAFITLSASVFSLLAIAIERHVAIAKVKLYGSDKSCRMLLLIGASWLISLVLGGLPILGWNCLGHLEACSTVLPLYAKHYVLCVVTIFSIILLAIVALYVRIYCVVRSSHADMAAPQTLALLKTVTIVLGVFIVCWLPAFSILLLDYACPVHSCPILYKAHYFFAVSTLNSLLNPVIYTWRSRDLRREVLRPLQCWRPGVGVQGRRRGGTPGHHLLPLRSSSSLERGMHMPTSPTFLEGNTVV
Sphingosine 1-phosphate receptor 1, sequence (P21453 whole entry): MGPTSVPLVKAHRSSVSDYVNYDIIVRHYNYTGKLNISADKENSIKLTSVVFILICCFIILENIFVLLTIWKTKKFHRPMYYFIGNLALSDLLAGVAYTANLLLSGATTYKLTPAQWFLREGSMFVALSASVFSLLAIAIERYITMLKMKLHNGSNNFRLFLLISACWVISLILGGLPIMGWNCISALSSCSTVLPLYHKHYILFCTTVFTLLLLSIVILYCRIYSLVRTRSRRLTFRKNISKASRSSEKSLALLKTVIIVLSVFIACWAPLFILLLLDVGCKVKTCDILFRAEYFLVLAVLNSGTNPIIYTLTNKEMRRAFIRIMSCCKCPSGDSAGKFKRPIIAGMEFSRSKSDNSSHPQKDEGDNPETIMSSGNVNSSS

O=C(O)C1CN(Cc2ccc(OCc3ccc(Cl)c(Cl)c3)cc2)C1
Activity (Rattus norvegicus [1]): Non-toxic
Activity (Salmonella typhimurium): Non-toxic
Activity [2]: inactive
concentration at 504 h ([3]; in vivo): 28.3 ng/g
concentration at 504 h ([3]; plasma): 41.6 ng/mL
Vd [4]: 1.3 L/kg
Cmax [5]: 300 ng/mL
clearance [6]: 4 mL/min/kg
half-life [7]: 10 h
Activity (Rattus norvegicus [8]): 30%
Cmax [9]: 43 ng/mL
Activity (Mus musculus): inactive
AUC [10]: 43000 ng·h/mL
Activity (Rattus norvegicus [11]): Non-toxic
concentration at 0.5 h [12]: 20300 ng/mL
Cmax [13]: 2500 ng/mL
AUC [14]: 6400 ng·h/mL
Cmax (Brain): 133 ng/mL
Activity [15]: inactive
bioavailability [16]: 57%
Activity [17]: inactive
AUC [18]: 5500 ng·h/mL
Cmax [19]: 400 ng/mL
clearance [20]: 2.67 mL/min/kg
Vd [21]: 1.2 L/kg
Tmax [22]: 4.3 h
